The source of these data is paper PMC12461553 (RSC Advances, 2025).

For one assay, the system named is MDA-MB-231 cells. Description: SRB cytotoxicity assay, MDA-MB-231. Type of assay: cell-based, human. The settings on record: for cytotoxicity at 25 µM: Homo sapiens, MDA-MB-231, 48 h, read-out: Average cell death (%) MDA-MB-231.
The subject of the next assay is MCF-7 cells. The assay is described as follows: SRB cytotoxicity assay, MCF-7. The following applies: for cytotoxicity at 25 µM: Homo sapiens, MCF7, 48 h, read-out: Average cell death (%) MCF-7. It counts as cell-based, human. In general terms: Sulforhodamine B stains cellular protein and so reports cell mass.
Another assay concerns 4T1 cells. Description: SRB cytotoxicity assay, 4T1. It counts as cell-based, murine. The settings on record: Mus musculus, 4T1, 48 h, read-out: Average cell death (%) 4T1. In a few lines: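 Single-dose screen: cells in DMEM/10% FBS at 37 °C, 5% CO2, seeded at 3000 per well, attached 24 h, then exposed to test compound at 25 μM final for 48 h. Fixed in cold 10% TCA, 1 h, 4 °C; stained 0.057% SRB, 30 min, dark, room temperature; rinsed with 1% acetic acid; dye solubilised in Tris base pH 10.5; absorbance 510 nm; percent cell death.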

For the compound `Cc1ccc(C(=O)c2c(-c3ccccc3)n(CCc3ccccc3)c(=O)c3c2c2ccccc2n3C)cc1` [10c, 9-Methyl-4-(4-methylbenzoyl)-2-phenethyl-3-phenyl-2,9-dihydro-1H-pyrido[3,4-b]indol-1-one], the cytotoxicity at 25 µM with MDA-MB-231 cells stood at 15.6 ± 1.15%; with MCF-7 cells, 26.2 ± 4.15%; in the assay on 4T1 cells, 60.5 ± 3.07%.

For the compound `CCCCn1c(-c2ccccc2)c(C(=O)c2ccc(C(F)(F)F)cc2)c2c3ccccc3n(C)c2c1=O` [11d, 2-Butyl-9-methyl-3-phenyl-4-(4-(trifluoromethyl)benzoyl)-2,9-dihydro-1H-pyrido[3,4-b]indol-1-one], the cytotoxicity at 25 µM with MDA-MB-231 cells was determined as 14.7 ± 2.9%.

For `Cn1c2ccccc2c2c(C(=O)c3ccccc3)c(-c3ccccc3)n(Cc3ccccc3)c(=O)c21` [9a, 4-Benzoyl-2-benzyl-9-methyl-3-phenyl-2,9-dihydro-1H-pyrido[3,4-b]indol-1-one], the cytotoxicity at 25 µM amounted to 32.8 ± 3.16% in the assay on MDA-MB-231 cells, 9.16 ± 2.08% in the assay with MCF-7 cells and 47.8 ± 3.32% with 4T1 cells.

As for `CCCCn1c(-c2ccccc2)c(C(=O)c2ccc(OC)cc2)c2c3ccccc3n(C)c2c1=O` [11b, 2-Butyl-4-(4-methoxybenzoyl)-9-methyl-3-phenyl-2,9-dihydro-1H-pyrido[3,4-b]indol-1-one], the cytotoxicity at 25 µM with MDA-MB-231 cells is 30.3 ± 1.2%.

On to `Cn1c2ccccc2c2c(C(=O)c3ccc(C(F)(F)F)cc3)c(-c3ccccc3)n(-c3nc4ccccc4s3)c(=O)c21` [12d, 2-(Benzo[d]thiazol-2-yl)-9-methyl-3-phenyl-4-(4-(trifluoromethyl)benzoyl)-2,9-dihydro-1H-pyrido[3,4-b]indol-1-one], for which the cytotoxicity at 25 µM in the assay on MDA-MB-231 cells was 24.5 ± 2.7%.

For `CCCCn1c(-c2ccccc2)c(C(=O)c2ccc(F)cc2)c2c3ccccc3n(C)c2c1=O` [11e, 2-Butyl-4-(4-fluorobenzoyl)-9-methyl-3-phenyl-2,9-dihydro-1H-pyrido[3,4-b]indol-1-one], in the assay with MDA-MB-231 cells, the cytotoxicity at 25 µM was 31.8 ± 1.8%.

Take `Cc1ccc(C(=O)c2c(-c3ccccc3)n(-c3nc4ccccc4s3)c(=O)c3c2c2ccccc2n3C)cc1` [12c, 2-(Benzo[d]thiazol-2-yl)-9-methyl-4-(4-methylbenzoyl)-3-phenyl-2,9-dihydro-1H-pyrido[3,4-b]indol-1-one]: in the assay on MDA-MB-231 cells, the cytotoxicity at 25 µM was determined as 31.3 ± 4%.

Turning to `Cn1c2ccccc2c2c(C(=O)c3ccccc3)c(-c3ccccc3)n(-c3nc4ccccc4s3)c(=O)c21` [12a, 2-(Benzo[d]thiazol-2-yl)-4-benzoyl-9-methyl-3-phenyl-2,9-dihydro-1H-pyrido[3,4-b]indol-1-one], in the assay with MDA-MB-231 cells, the cytotoxicity at 25 µM was determined as 26.9 ± 2.6%.

Consider `N.N.[Cl][Pt][Cl]` [Cisplatin, reference compound], for which, in the assay on MDA-MB-231 cells (at 100 μM, SRB assay), the “Average cell death (%) MDA-MB-231” value is recorded as 75 ± 4.3%. In addition, the “Average cell death (%) MCF-7” value in the assay with MCF-7 cells (at 100 μM, SRB assay) is recorded as 80 ± 6.2%.

As for `COc1ccc(C(=O)c2c(-c3ccccc3)n(-c3nc4ccccc4s3)c(=O)c3c2c2ccccc2n3C)cc1` [12b, 2-(Benzo[d]thiazol-2-yl)-4-(4-methoxybenzoyl)-9-methyl-3-phenyl-2,9-dihydro-1H-pyrido[3,4-b]indol-1-one], the cytotoxicity at 25 µM in the assay with MDA-MB-231 cells came to 4.08 ± 1.1%.

In the case of `Cn1c2ccccc2c2c(C(=O)c3ccc(F)cc3)c(-c3ccccc3)n(-c3nc4ccccc4s3)c(=O)c21` [12e, 2-(Benzo[d]thiazol-2-yl)-4-(4-fluorobenzoyl)-9-methyl-3-phenyl-2,9-dihydro-1H-pyrido[3,4-b]indol-1-one], the cytotoxicity at 25 µM in the assay with MDA-MB-231 cells turned out to be 34.9 ± 1.7%.

`CCCCn1c(-c2ccccc2)c(C(=O)c2ccc(C)cc2)c2c3ccccc3n(C)c2c1=O` [11c, 2-Butyl-9-methyl-4-(4-methylbenzoyl)-3-phenyl-2,9-dihydro-1H-pyrido[3,4-b]indol-1-one]: the cytotoxicity at 25 µM with MDA-MB-231 cells stood at 31.2 ± 1.6%.

Consider `CCCCn1c(-c2ccccc2)c(C(=O)c2ccccc2)c2c3ccccc3n(C)c2c1=O` [11a, 4-Benzoyl-2-butyl-9-methyl-3-phenyl-2,9-dihydro-1H-pyrido[3,4-b]indol-1-one], for which the cytotoxicity at 25 µM in the assay on MDA-MB-231 cells was 36.6 ± 3.2%.
